Reference: ChEMBL document CHEMBL1126297, “Synthesis and evaluation of analogues of (Z)-1-(4-methoxyphenyl)-2-(3,4,5-trimethoxyphenyl)ethene as potential cytotoxic and antimitotic agents” (J Med Chem, 1992)

Experiments:
Type in all cases: functional
HT-29 = test: Cytotoxicity against human HT-29 colon cell line.; conditions: read-out: ED50 (the source's name)
Outline: (§1)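 MTT colorimetric assay run in the Purdue Cell Culture Laboratory. Poorly water-soluble compounds were serially diluted in DMSO and added as 0.5 μL aliquots per well. Cells were incubated with compound for 6 days before MTT was added. […] The reported ED50 is the mean of two determinations.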

MLM = test: Cytotoxicity against human MLM melanoma cell line.; conditions: read-out: ED50 (the source's name); outline: as §1
MCF7 = test: Cytotoxicity against human MCF-7 breast cancer cell line.; conditions: read-out: ED50 (the source's name); outline: as §1
A549 = test: Compound was evaluated for cytotoxicity against human A-549 non-small cell lung cancer cell line.; conditions: read-out: ED50 (the source's name); outline: as §1
SK-MEL-5 = test: Compound was evaluated for cytotoxicity against human SKMEL-5 melanoma cell line.; conditions: read-out: ED50 (the source's name); outline: as §1
Bos taurus = species: Bos taurus; test: Inhibition of tubulin polymerization
Outline: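 Bovine brain tubulin, purified to electrophoretic homogeneity, was preincubated at 37 °C with a range of compound concentrations and then chilled on ice. GTP was added and polymerization followed at 37 °C by turbidity at 350 nm. Extent was read at 20 min against two controls per experiment, and IC50 was determined graphically. Actives were run in ≥3 independent assays, inactives (IC50 > 40 μM) in ≥2.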

| Compound | EC50 (HT-29) [nM] | EC50 (MLM) [µM] | EC50 (MCF7) [µM] | EC50 (A549) [µM] | EC50 (SK-MEL-5) [nM] | IC50 (Bos taurus) [µM] |
| --- | --- | --- | --- | --- | --- | --- |
| COc1ccc(/C=C\c2cc(OC)c(OC)c(OC)c2)cc1O [COMBRETASTATIN A4] | 10 | 0.00043 | 0.0056 | 0.00032 | 0.14 | – |
| COc1ccc(C(=O)c2cc(OC)c(OC)c(OC)c2)cc1 | 1300 | 1.3 | 1.5 | 1.1 | 1200 | 7.4 |
| COC(=O)C(Cc1cc(OC)c(OC)c(OC)c1)c1ccc(OC)cc1 (configuration not stated) | > 25000 | > 25 | > 25 | > 25 | > 25000 | > 40 |
| COc1ccc(Cc2cc(OC)c(OC)c(OC)c2)cc1 | 1300 | 1.3 | 1.9 | 1.5 | 1200 | 15 |
| COC(=O)/C(=C/c1cccc(OC)c1)c1cc(OC)c(OC)c(OC)c1 | 700 | 15.5 | 1.3 | 1.3 | 1500 | > 40 |
| CCN(CC)CCOC(=O)/C(=C/c1cccc(OC)c1)c1cc(OC)c(OC)c(OC)c1 | > 25000 | > 25 | 10.4 | 7.7 | 6700 | > 40 |
| COc1cc(/C=C\c2ccc(C(C)(C)C)cc2)cc(OC)c1OC | 880 | 4.32 | 1.57 | 1.02 | 210 | > 40 |
| COc1cc(CCc2ccc(C)cc2)cc(OC)c1OC | 100 | 1.4 | 0.22 | 0.18 | 270 | 21 |
| COc1cc(/C=C/c2ccc(SC)cc2)cc(OC)c1OC | 83 | 7.3 | 0.059 | 0.47 | 280 | > 40 |
| COc1cc(CCc2ccc(SC)cc2)cc(OC)c1OC | 400 | 1.3 | 0.2 | 0.15 | 240 | > 40 |
| COc1ccc(CC(C#N)c2cc(OC)c(OC)c(OC)c2)cc1 (configuration not stated) | 7500 | 1.6 | 1.4 | 9.6 | 4100 | 11 |
| COc1ccc(C(C#N)Cc2cc(OC)c(OC)c(OC)c2)cc1 (configuration not stated) | 9400 | 21.1 | 14.3 | 11.5 | 6400 | > 40 |
| COc1ccc(C(Cc2cc(OC)c(OC)c(OC)c2)C(=O)O)cc1 (configuration not stated) | 9400 | > 25 | > 25 | 14.3 | 7400 | > 40 |
| COc1cc2ccc3c(OC)cccc3c2c(OC)c1OC | 9300 | > 25 | 14.6 | > 25 | 12000 | > 40 |
| COc1ccc(/C=C/c2ccc(OC)c(OC)c2)cc1 | > 25000 | > 25 | > 25 | 11.7 | > 25000 | > 40 |
| COc1ccc(C2Cc3cc(OC)c(OC)c(OC)c3C2)cc1 (configuration not stated) | 12800 | > 25 | > 25 | > 25 | 19500 | > 40 |
| COc1cc(/C=C\c2ccc(SC)cc2)cc(OC)c1OC | 0.0018 | 0.0033 | 0.0054 | 0.00019 | 0.004 | 6.2 |
| COc1cc(/C=C\c2ccc(C(C)C)cc2)cc(OC)c1OC | 2400 | – | 1.4 | – | – | 12 |

| Compound | EC50 (HT-29) [nM] | EC50 (MLM) [µM] | EC50 (MCF7) [µM] | EC50 (A549) [µM] | EC50 (SK-MEL-5) [nM] | IC50 (Bos taurus) [µM] |
| --- | --- | --- | --- | --- | --- | --- |
| CCc1ccc(/C=C/c2cc(OC)c(OC)c(OC)c2)cc1 | 110 | 0.22 | 1.2 | 0.13 | 170 | > 40 |
| COc1ccc(/C=C/c2cc(OC)c(O[Si](C)(C)C(C)(C)C)c(OC)c2)cc1 | > 25000 | > 25 | > 25 | > 25 | > 25000 | > 40 |
| CCOc1ccc(/C=C\c2cc(OC)c(OC)c(OC)c2)cc1 | 1800 | – | 9.6 | 1.6 | 2500 | 2.7 |
| COc1cc(/C=C/c2ccc(C(C)C)cc2)cc(OC)c1OC | 6800 | > 25 | 18.4 | 9.8 | 11100 | > 40 |
| COc1ccc(/C=C\c2ccc(OC)c(OC)c2)cc1 [7Z-3,4,4'-TRIMETHOXYSTILBENE] | > 25000 | > 25 | > 25 | > 25 | > 25000 | 18 |
| CCCOc1ccc(CCc2cc(OC)c(OC)c(OC)c2)cc1 | 6400 | 15 | 3.9 | 7.2 | 6700 | > 40 |
| COc1ccc(/C(=C\c2cc(OC)c(OC)c(OC)c2)C(=O)O)cc1 | 5900 | > 25 | 1.9 | 5.2 | 2300 | > 40 |
| CCc1ccc(CCc2cc(OC)c(OC)c(OC)c2)cc1 | 16 | 0.27 | 0.16 | 0.088 | 47 | 18 |
| COc1ccc(C(=O)c2c3cc(OC)c(OC)c(OC)c3cc[n+]2C)cc1 | > 25000 | > 25 | > 25 | > 25 | > 25000 | > 40 |
| COc1ccc2cc3n(c(=O)c2c1)CCc1c-3cc(OC)c(OC)c1OC | > 25000 | > 25 | > 25 | > 25 | > 25000 | > 40 |
| COc1ccc2c(ccc3cc(OC)c(OC)c(OC)c32)c1 | > 25000 | > 25 | > 25 | > 25 | > 25000 | > 40 |
| COc1cc(CCc2ccc(OCCN(C)C)cc2)cc(OC)c1OC | 9800 | > 25 | 10.3 | > 25 | 11400 | > 40 |
| COc1cc(/C=C/c2ccc(C(C)(C)C)cc2)cc(OC)c1OC | > 25000 | > 25 | > 25 | > 25 | > 25000 | > 40 |
| COc1cc(/C=C/c2ccc(C)cc2)cc(OC)c1OC | 900 | 6.3 | 1.9 | 1.1 | 800 | > 40 |
| CCCOc1ccc(/C=C/c2cc(OC)c(OC)c(OC)c2)cc1 | > 25000 | > 25 | 12.5 | 9.2 | > 25000 | > 40 |
| COc1ccc(Cc2c3cc(OC)c(OC)c(OC)c3cc[n+]2C)cc1 | 20500 | > 25 | > 25 | 19.5 | 2100 | > 40 |
| COc1ccc(/C=C\c2cc(OC)c(OC)c(OC)c2)cc1 | 2600 | 1.6 | – | – | 2600 | 2.5 |
| CCOc1ccc(/C=C/c2cc(OC)c(OC)c(OC)c2)cc1 | 1490 | – | 7.5 | – | 1170 | > 40 |
